Measured values: ChEMBL document CHEMBL2311304, “Design, synthesis and in vitro and in vivo antitumor activities of novel bivalent β-carbolines” (Eur J Med Chem, 2013)

Key:
Assay type in all cases: functional, cell-based
SK-OV-3 = experiment: Cytotoxicity against human ovary adenocarcinoma SKOV3 cells assessed as reduction in optical density by MTT assay; details: SK-OV-3, Female gonad
Outline: (§1)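 Cells were cultured in RPMI-1640 with 10% (v/v) fetal calf serum, 100 µg ml-1 penicillin and 100 µg ml-1 streptomycin at 37 °C in humidified 5% CO2. Compounds were dissolved in DMSO, with final DMSO at 2% (v/v) or lower. MTT staining was used, with three replicate wells per point. IC50 is the concentration giving a 50% drop in optical density versus untreated cells.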

KB = experiment: Cytotoxicity against human epidermoid carcinoma of the nasopharynx KB cells assessed as reduction in optical density by MTT assay; outline: as §1
769-P = experiment: Cytotoxicity against human renal carcinoma 769-P cells assessed as reduction in optical density by MTT assay; outline: as §1
A-375 = experiment: Cytotoxicity against human malignant melanoma A375 cells assessed as reduction in optical density by MTT assay; outline: as §1
BGC-823 = experiment: Cytotoxicity against human gastric carcinoma BGC823 cells assessed as reduction in optical density by MTT assay; outline: as §1

| SMILES | IC50 (SK-OV-3) [µM] | IC50 (KB) [µM] | IC50 (769-P) [µM] | IC50 (A-375) [µM] | IC50 (BGC-823) [µM] |
| --- | --- | --- | --- | --- | --- |
| COc1cc(-c2nccc3c4ccccc4n(CCCCCCCn4c5ccccc5c5ccnc(-c6cc(OC)c(OC)c(OC)c6)c54)c23)cc(OC)c1OC | > 200 | 7.6 | 3.3 | 4 | > 200 |
| CCOC(=O)c1cc2c3ccccc3n(CCCCCCn3c4ccccc4c4cc(C(=O)OCC)nc(-c5cc(OC)c(OC)c(OC)c5)c43)c2c(-c2cc(OC)c(OC)c(OC)c2)n1 | > 200 | > 200 | > 200 | > 200 | > 200 |
| CCOC(=O)c1cc2c3ccccc3n(CCCCCCCCCn3c4ccccc4c4cc(C(=O)OCC)nc(-c5cc(OC)c(OC)c(OC)c5)c43)c2c(-c2cc(OC)c(OC)c(OC)c2)n1 | > 200 | > 200 | > 200 | > 200 | > 200 |
| Cc1nccc2c3cc(Br)ccc3n(CCCCCn3c4ccc(Br)cc4c4ccnc(C)c43)c12 | > 200 | > 200 | 4.3 | > 200 | > 200 |
| Cc1nccc2c3cc(Br)ccc3n(CCCCCCn3c4ccc(Br)cc4c4ccnc(C)c43)c12 | 63.4 | > 200 | > 200 | > 200 | > 200 |
| COc1ccc2c3ccnc(C)c3n(CCCCCn3c4cc(OC)ccc4c4ccnc(C)c43)c2c1 | 1.7 | 5 | 81 | < 1.4 | 58.6 |
| COc1ccc2c3ccnc(C)c3n(CCCCCCn3c4cc(OC)ccc4c4ccnc(C)c43)c2c1 | 11.7 | 155 | > 200 | 35.3 | > 200 |
| COc1ccc2c3ccnc(C)c3n(CCCCCCCn3c4cc(OC)ccc4c4ccnc(C)c43)c2c1 | 10.2 | 38.6 | 114 | 113 | 104 |
| COc1ccc2c3ccnc(C)c3n(CCCCCCCCn3c4cc(OC)ccc4c4ccnc(C)c43)c2c1 | 7.1 | 2.8 | 65.6 | 6.2 | 75.7 |
| CCCCOc1ccc2c3ccnc(C)c3n(CCCCn3c4cc(OCCCC)ccc4c4ccnc(C)c43)c2c1 | 5.5 | 6.8 | > 200 | 3.8 | 8.5 |
| CCCCOc1ccc2c3ccnc(C)c3n(CCCCCCn3c4cc(OCCCC)ccc4c4ccnc(C)c43)c2c1 | > 200 | > 200 | 56 | > 200 | > 200 |
| Cc1nccc2c3ccc(OC(C)C)cc3n(CCCCCCCCCn3c4cc(OC(C)C)ccc4c4ccnc(C)c43)c12 | 101 | 112 | 40 | 43.3 | > 200 |
| CC(C)c1nccc2c3ccccc3n(CCCCCCn3c4ccccc4c4ccnc(C(C)C)c43)c12 | 31.8 | > 200 | 18.5 | 53.5 | > 200 |
| CC(C)c1nccc2c3ccccc3n(CCCCCCCCCCn3c4ccccc4c4ccnc(C(C)C)c43)c12 | > 200 | > 200 | 4.6 | 19.6 | > 200 |
| c1ccc2c(c1)c1ccnc(-c3ccsc3)c1n2CCCCCCn1c2ccccc2c2ccnc(-c3ccsc3)c21 | > 200 | > 200 | > 200 | > 200 | > 200 |
| c1ccc2c(c1)c1ccnc(-c3ccsc3)c1n2CCCCCCCCn1c2ccccc2c2ccnc(-c3ccsc3)c21 | > 200 | > 200 | > 200 | 32.1 | > 200 |
